This note sets out measurements from ChEMBL document CHEMBL1152556, “Omega-conotoxin GVIA mimetics based on an anthranilamide core: effect of variation in ammonium side chain lengths and incorporation of fluorine” (Bioorg Med Chem, 2009).

Broadly, the pEC50 is the EC50 on a negative log10 scale, so that one unit is a factor of ten.

Molecules are shown by their SMILES. pEC50: −log10 of the molar value.

Chain of Voltage-dependent N-type calcium channel subunit alpha-1B (Q02294 whole entry): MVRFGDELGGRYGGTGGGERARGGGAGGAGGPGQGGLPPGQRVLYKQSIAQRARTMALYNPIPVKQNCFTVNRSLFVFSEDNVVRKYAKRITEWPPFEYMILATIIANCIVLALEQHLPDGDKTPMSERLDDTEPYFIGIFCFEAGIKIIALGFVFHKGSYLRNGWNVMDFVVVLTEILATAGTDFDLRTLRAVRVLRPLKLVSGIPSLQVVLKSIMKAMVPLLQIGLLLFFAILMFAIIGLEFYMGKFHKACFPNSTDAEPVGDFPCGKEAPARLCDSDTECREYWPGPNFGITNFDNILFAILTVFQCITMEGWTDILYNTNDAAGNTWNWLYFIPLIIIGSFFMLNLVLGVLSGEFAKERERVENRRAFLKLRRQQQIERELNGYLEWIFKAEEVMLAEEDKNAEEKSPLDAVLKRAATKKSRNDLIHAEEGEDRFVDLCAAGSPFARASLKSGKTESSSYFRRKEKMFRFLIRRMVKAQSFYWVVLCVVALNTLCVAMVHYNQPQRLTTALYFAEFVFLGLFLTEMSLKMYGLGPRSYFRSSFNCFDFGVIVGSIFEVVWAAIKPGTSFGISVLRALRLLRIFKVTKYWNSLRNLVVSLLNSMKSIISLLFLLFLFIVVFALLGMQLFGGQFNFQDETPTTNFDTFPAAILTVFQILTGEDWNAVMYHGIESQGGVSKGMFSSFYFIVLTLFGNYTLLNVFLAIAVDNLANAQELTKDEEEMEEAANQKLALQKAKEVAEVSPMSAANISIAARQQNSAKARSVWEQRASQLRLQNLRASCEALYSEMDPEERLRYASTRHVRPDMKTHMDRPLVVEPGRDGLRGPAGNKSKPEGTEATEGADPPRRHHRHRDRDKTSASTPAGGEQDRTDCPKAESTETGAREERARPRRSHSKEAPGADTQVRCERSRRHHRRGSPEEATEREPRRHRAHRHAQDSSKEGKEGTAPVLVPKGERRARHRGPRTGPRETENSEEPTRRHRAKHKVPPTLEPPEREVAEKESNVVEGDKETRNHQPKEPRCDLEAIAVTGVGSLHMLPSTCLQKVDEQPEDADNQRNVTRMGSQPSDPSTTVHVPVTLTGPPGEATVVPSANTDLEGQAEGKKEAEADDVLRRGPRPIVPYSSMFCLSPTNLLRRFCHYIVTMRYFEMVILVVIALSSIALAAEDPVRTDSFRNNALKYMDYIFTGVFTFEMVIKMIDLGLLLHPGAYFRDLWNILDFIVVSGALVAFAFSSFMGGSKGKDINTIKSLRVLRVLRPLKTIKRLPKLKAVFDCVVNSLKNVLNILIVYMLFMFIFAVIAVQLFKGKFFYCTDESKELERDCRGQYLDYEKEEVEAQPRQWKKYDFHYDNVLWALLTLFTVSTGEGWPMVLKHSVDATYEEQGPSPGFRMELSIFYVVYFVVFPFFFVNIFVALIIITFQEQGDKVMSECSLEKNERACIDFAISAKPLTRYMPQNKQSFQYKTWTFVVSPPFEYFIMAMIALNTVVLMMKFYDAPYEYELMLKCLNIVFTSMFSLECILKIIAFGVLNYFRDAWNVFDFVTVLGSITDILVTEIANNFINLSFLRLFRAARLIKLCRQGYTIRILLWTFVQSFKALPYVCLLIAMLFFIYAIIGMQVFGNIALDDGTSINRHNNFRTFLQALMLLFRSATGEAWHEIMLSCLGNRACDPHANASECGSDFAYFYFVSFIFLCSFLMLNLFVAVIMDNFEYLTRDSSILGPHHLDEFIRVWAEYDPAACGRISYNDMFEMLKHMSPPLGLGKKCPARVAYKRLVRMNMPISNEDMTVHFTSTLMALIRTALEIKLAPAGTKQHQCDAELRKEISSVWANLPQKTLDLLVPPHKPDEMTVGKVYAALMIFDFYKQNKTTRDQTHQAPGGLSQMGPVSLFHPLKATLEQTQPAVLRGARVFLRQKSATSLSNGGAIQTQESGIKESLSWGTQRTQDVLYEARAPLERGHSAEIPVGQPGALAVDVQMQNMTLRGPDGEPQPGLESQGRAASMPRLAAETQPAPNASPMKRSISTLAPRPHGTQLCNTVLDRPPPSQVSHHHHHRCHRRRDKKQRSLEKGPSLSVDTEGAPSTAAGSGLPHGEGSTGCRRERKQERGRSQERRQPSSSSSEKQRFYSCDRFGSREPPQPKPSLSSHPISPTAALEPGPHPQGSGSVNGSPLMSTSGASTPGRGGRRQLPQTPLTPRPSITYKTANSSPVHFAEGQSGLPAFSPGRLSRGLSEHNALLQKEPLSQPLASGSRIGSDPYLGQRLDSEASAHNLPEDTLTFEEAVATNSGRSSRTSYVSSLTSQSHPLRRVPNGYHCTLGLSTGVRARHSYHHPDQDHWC

The first experiment addresses Voltage-dependent N-type calcium channel subunit alpha-1B (Rattus norvegicus, UniProt Q02294). The experiment in a line: Displacement of [125I]GVIA from Cav2.2 channel in rat brain by scintillation counting.
Conditions: not given; call rule not given here
The class given is tissue-based. In short, it runs like this:
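Radioligand displacement run in triplicate at room temperature on crude rat brain membrane (8 lg per well, added last) with 125I-GVIA tracer. Buffer: 20 mM HEPES, 75 mM NaCl, 0.2 mM EDTA, 0.2 mM EGTA, leupeptin, aprotinin, 0.1% BSA, pH 7.4. Shaken 1 h, then filtered on PEI-soaked glass fibre and washed with HEPES/125 mM NaCl, pH 7.4. Filter-bound counts read.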
In the case of `NCCCCCCCC(=O)Nc1ccc(OCCCN)cc1C(=O)Nc1ccc(Oc2ccc(O)cc2)cc1`, the EC50 result is recorded as “Not Active”.

`NCCCCCCCC(=O)Nc1ccc(OCCCN)cc1C(=O)Nc1ccc(Oc2ccc(F)cc2)cc1`: the EC50 entry is “Not Active”.

The experiment is the same for the next values; noted with them: read-out: EC50.
Turning to `NC(N)=NCCCCCC(=O)Nc1ccc(OCCCN=C(N)N)cc1C(=O)Nc1ccc(Oc2ccccc2)cc1`, the negative logarithm of the EC50 (pEC50) is 4.80.

Take `NCCCCCC(=O)Nc1ccc(OCCCN)cc1C(=O)Nc1ccc(Oc2ccccc2)cc1`: the pEC50 was 3.97.

As for `NC(N)=NCCCCCCCC(=O)Nc1ccc(OCCCN=C(N)N)cc1C(=O)Nc1ccc(Oc2ccc(F)cc2)cc1`, the pEC50 was 5.22.

As to `NC(N)=NCCCCCCCC(=O)Nc1ccc(OCCCCN=C(N)N)cc1C(=O)Nc1ccc(Oc2ccccc2)cc1`, the negative-log EC50 (pEC50) is 4.82.

For the compound `NC(N)=NCCCCC(=O)Nc1ccc(OCCCN=C(N)N)cc1C(=O)Nc1ccc(Oc2ccccc2)cc1`, the pEC50 is 3.94.

As for `NC(N)=NCCCCCCCC(=O)Nc1ccc(OCCCN=C(N)N)cc1C(=O)Nc1ccc(Oc2ccccc2)cc1`, the negative logarithm of the EC50 (pEC50) was 4.89.

On to `NC(N)=NCCCCCCCC(=O)Nc1ccc(OCCCN=C(N)N)cc1C(=O)Nc1ccc(Oc2ccc(O)cc2)cc1`, for which the negative-log EC50 (pEC50) is 4.80.

Take `NCCCCCCCC(=O)Nc1ccc(OCCCCN)cc1C(=O)Nc1ccc(Oc2ccccc2)cc1`: the pEC50 is 4.05.

Take `NCCCCCC(=O)Nc1ccc(OCCCCN)cc1C(=O)Nc1ccc(Oc2ccccc2)cc1`: the pEC50 was 4.00.

Consider `NCCCCC(=O)Nc1ccc(OCCCN)cc1C(=O)Nc1ccc(Oc2ccccc2)cc1`, for which the negative logarithm of the EC50 (pEC50) is 4.11.

`NC(N)=NCCCCCC(=O)Nc1ccc(OCCCCN=C(N)N)cc1C(=O)Nc1ccc(Oc2ccccc2)cc1`: the negative-log EC50 (pEC50) was 4.77.

Take `NCCCCCCCC(=O)Nc1ccc(OCCCN)cc1C(=O)Nc1ccc(Oc2ccccc2)cc1`: the pEC50 was 4.14.
